Test results published in PMC2745078 (Journal of medicinal chemistry, 2009).
Like-named read-outs stand apart in the source and are kept apart here. One block for each compound: values may come before it.

What was measured:
[1] = target: T1, human 2N4R tau (Homo sapiens, UniProt P10636); conditions: near physiological buffer conditions and tau concentrations ref 9; cited from earlier work
[2] = Dye aggregation; format: physicochemical; conditions: for slope of double log plot of monomer versus dimer concentration / dissociation equilibrium constant for dimerization (Kdim): assembly buffer; for dissociation equilibrium constant for dimerization (Kdim): 1 h at 37°C, mean ± S.D.
[3] = target: T1, human 2N4R tau; experiment: Filter trap assay for ODS-induced fibrillization of tau; format: biochemical
[4] = tested on: sarkosyl-insoluble tau in organotypic slices from JNPL3 transgenic mice (human tau P301L); experiment: Organotypic slice culture, sarkosyl-insoluble tau; format: cell-based
Procedure, shortened: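 Cortex/hippocampus of postnatal day-10 JNPL3 mice cut at 400 μm and cultured on membrane inserts 14 days (25% serum). One hemisphere given test compound (0.1 nM–1 μM) for 7 days; contralateral hemisphere given 0.008% DMSO. RIPA extracts equalised for protein, incubated in 1% sarkosyl, spun at 100,000g. Pellet immunoblotted with CP27. Densitometry n = 3, normalised to vehicle; Student's t test.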

[5] = tested on: cell culture models; conditions: cell culture models ref 21, 26, 25; cited from earlier work
[6] = tested on: organotypic slices from JNPL3 transgenic mice; experiment: Organotypic slice culture, cleaved PARP1 and α-tubulin levels; format: cell-based; conditions: seven days
[7] = target: T1, human 2N4R tau; conditions: electron microscopy assay format

T1 sequence (P10636 1-441 isoform P10636-8): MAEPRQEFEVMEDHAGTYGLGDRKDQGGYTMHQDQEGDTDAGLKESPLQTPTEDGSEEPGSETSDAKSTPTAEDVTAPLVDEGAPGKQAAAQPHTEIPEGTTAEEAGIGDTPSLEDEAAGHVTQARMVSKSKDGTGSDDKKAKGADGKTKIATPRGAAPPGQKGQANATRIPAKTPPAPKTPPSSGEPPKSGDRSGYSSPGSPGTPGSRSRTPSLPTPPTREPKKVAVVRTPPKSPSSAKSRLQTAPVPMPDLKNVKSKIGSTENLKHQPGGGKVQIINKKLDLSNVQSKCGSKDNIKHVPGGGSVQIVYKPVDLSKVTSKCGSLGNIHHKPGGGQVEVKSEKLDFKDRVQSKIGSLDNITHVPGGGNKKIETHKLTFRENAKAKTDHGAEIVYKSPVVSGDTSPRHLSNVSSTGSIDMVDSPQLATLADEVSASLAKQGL

slope of double log plot of monomer versus dimer concentration [2]: 1.7 ± 0.1
dissociation equilibrium constant for dimerization (Kdim) [2]: 0.68 ± 0.04 µM
Structure (SMILES): CCN1/C(=C/C=C/C=C/C=C/c2sc3ccccc3[n+]2CC)Sc2ccccc21.[I-] [Compound 5]

inhibitory activity ([3]; at up to 10 μM concentration): completely eliminated activity
Structure (SMILES): CCCCCCN1/C(=C/C=C/c2sc3ccccc3[n+]2CCCCCC)Sc2ccccc21.[I-] [Compound 10]

slope of double log plot of monomer versus dimer concentration [2]: 2.3 ± 0.1
dissociation equilibrium constant for dimerization (Kdim) [2]: 20.9 ± 0.7 µM
concentration for dimerization relative to 1 ([2]; higher than 1 under identical conditions): 10.0 ± 0.2 fold
levels of α-tubulin ([6]; 1 nM): unchanged
levels of α-tubulin ([6]; 1 μM): depletion of α-tubulin
levels of cleaved PARP1 ([6]; any tested concentration): did not increase
decrease of IC50 by methyl meso substituent ([3]; 11 versus hydrogen meso compound): 3 fold
IC50 ([3]; IC50, filter trap assay): ~300 nM
Structure (SMILES): CCN1/C(=C/C(C)=C/c2sc3ccccc3[n+]2CC)Sc2ccccc21.[I-] [Compound 11, 3,3’-diethyl-9-methylthiacarbocyanine iodide]
effect on tau aggregation ([4]; 100 nM, seven days): Inhibitory activity was lost
effect on tau aggregation ([4]; 300 nM and above, seven days): tau aggregation was induced
tau aggregation relative to DMSO vehicle alone ([4]; 1 – 10 nM, seven days): ~ 50%
lowest media concentration inhibiting tau aggregation ([4]; organotypic slices): 1 nM
concentration initiating apoptosis and collapse of the microtubule cytoskeleton [5]: > 300 nM

Continued, compound first:

Structure (SMILES): CCC(/C=C1\Sc2ccc(OC)cc2N1CCO)=C\c1sc2ccc(OC)cc2[n+]1CCO.[I-] [Compound 1]
IC50 [1]: submicromolar

Structure (SMILES): CCN1/C(=C/C=C/c2oc3ccccc3[n+]2CC)Oc2ccccc21.[I-] [Compound 6]
inhibitory activity ([3]; at the highest concentration tested): essentially no inhibitory activity

Structure (SMILES): CCN1/C(=C/C=C/C2=[N+](CC)c3ccccc3C2(C)C)C(C)(C)c2ccccc21.[I-] [Compound 8]
dimerization ([2]; any concentration tested up to 96 μM): did not dimerize

Structure (SMILES): CCCN1/C(=C/C=C/C2=[N+](CCC)c3ccccc3C2(C)C)C(C)(C)c2ccccc21.[I-] [Compound 9]
reduction of inhibitory potency ([3]; 9 (three-carbon N-alkyl) versus 8 (two-carbon)): ~ 3 fold

Structure (SMILES): CC(/C=C1\Sc2ccccc2N1CCCS(=O)(=O)[O-])=C\c1sc2ccccc2[n+]1CCCS(=O)(=O)[O-].CC[n+]1ccccc1 [Compound 12]
slope of double log plot of monomer versus dimer concentration [2]: 1.8 ± 0.1
dissociation equilibrium constant for dimerization (Kdim) [2]: 7.5 ± 0.4 µM
inhibitory activity ([3]; at up to 10 μM concentration): completely lost

Structure (SMILES): CN(C)c1ccc2nc3ccc(N(C)C)cc3[s+]c2c1.[Cl-] [Methylene blue, 3,7-bis(dimethylamino)phenothiazin-5-ium chloride]
behaviour as antagonist [7]: partial antagonist
